Assay outcomes as filed in PubChem BioAssay.
Rows were chosen to be rich in hits. Some 11% of all compounds tested hit in one or more screens of this group.
Diaphorase act – diaphorase activation or chemical reduction counter-screen; Diaphorase/resazurin coupled assay, resorufin fluorescence, 16 min; stronger effect = higher value; 1 = vehicle wells, 0 = NADH-free wells; activation factor at 20 µM; 0.005% of 190,000 active;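 active = diaphorase activity raised at least twofold by the compound at 20 µM; inactive = activation factor below 2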
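Assay system: Purified diaphorase enzyme from Clostridium kluyveri | Amount: Enzyme 0.07 U/mL final | Dosing: Compound 20 µM once, DMSO 1% | Timing: 16 min reaction at room temperature | Detection: Fluorescence, excitation 544 nm and emission 590 nm | Evaluation: Higher resorufin formation from activation or reduction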
WT yeast gro inh – growth inhibition of WT yeast, mitochondrial fusion screen; 2.1% of 190,000 active; inhibition, % at 10 µM; mitochondrial fusion phenotypic screen, WT strain; AID 1362; in the data active = inhibition above about 58%; tested in S. cerevisiae
L major viab – Leishmania major promastigote growth inhibition; Leishmania major promastigotes, resazurin fluorescence viability; AID 1063; inhibition, % at 10 µM; 9% of 200,000 active;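 also: promastigotes grown with compound for 44 hours at 28 °C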
Diaphorase inh – diaphorase inhibition or chemical oxidation counter-screen. inhibition, % at 20 µM. 0.69% of 190,000 active. AID 1217. diaphorase resazurin-to-resorufin fluorescence, NADH, 16 min; bacterial (C. kluyveri) enzyme, not human;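 active = primary screen inhibition at 20 µM above a set limit, cut at about 50% in these data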;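 also: plate controls were DMSO with full reaction for no effect and wells lacking NADH for full effect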
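Test system: diaphorase enzyme from Clostridium kluyveri; amount: diaphorase at 0.14 U/mL in enzyme working solution; detection: fluorescence of resorufin formed from resazurin, Ex 544/Em 590 nm; times: reaction incubation of 16 min at room temperature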
G6PDH CS – L. mesenteroides G6PDH inhibition counter-screen. Purified L. mesenteroides G6PDH, diaphorase/resazurin coupled fluorescence, 45 min. inhibition, % at 5 µM. 0.12% of 200,000 active. AID 1020
Numbers without * were called inactive. Rule as the data show it, unless noted: active = inhibition above about 50%; inactive = the rest.

`CC(C(=O)Nc1ccccc1-c1ccccc1)N1CCN(Cc2ccccc2)CC1` (centres undefined) gave Diaphorase act 0.9, WT yeast gro inh 6.2, L major viab 17.2, Diaphorase inh 9.7 and G6PDH CS 4.6.
COc1ccc(CCN2C(=O)c3[nH]nc(-c4ccccc4O)c3C2c2cccc(Cl)c2)cc1 (centres undefined) was read as Diaphorase act 0.8, WT yeast gro inh -8.5, L major viab 100.5*, Diaphorase inh 22.8 and G6PDH CS 3.7.
`OC1CCN(Cc2cccc(Oc3ccccc3)c2)CC1` gave Diaphorase act 0.9, WT yeast gro inh 1.5, L major viab 100.2*, Diaphorase inh 10.7 and G6PDH CS 9.2.
Screening c1ccc2c(c1)CCN(c1ncnc3c1[nH]c1ccccc13)C2 returned Diaphorase act 0.8, WT yeast gro inh 72.2*, Diaphorase inh 20.0 and G6PDH CS -28.1.
Screening COc1ccc(S(=O)(=O)NCCSCc2cccs2)cc1 returned Diaphorase act 0.8, WT yeast gro inh -0.4, L major viab -2.0, Diaphorase inh 15.0 and G6PDH CS -1.0.
COc1cc(/C=N/Nc2ccc(F)cc2F)cc(OC)c1O was read as Diaphorase act 0.7, WT yeast gro inh 51.0, L major viab 67.9*, Diaphorase inh 28.8 and G6PDH CS 49.5.
`O=C(NCC(c1cccnc1)N1CCN(c2ccc(F)cc2)CC1)c1ccc(F)cc1` (centres undefined) gave Diaphorase act 1, WT yeast gro inh 13.0, L major viab 88.5*, Diaphorase inh -1.4 and G6PDH CS -8.5.
`N#CCC(=O)N/N=C/c1cc([N+](=O)[O-])ccc1N1CCCC1` gave Diaphorase act 0.8, WT yeast gro inh 5.0, L major viab 15.9, Diaphorase inh 17.2 and G6PDH CS 6.5.
For CC(=O)c1cccc(CN2CCCC(CCC(=O)NCc3ccccc3F)C2)c1 (centres undefined) the results were Diaphorase act 0.9, WT yeast gro inh 6.8, L major viab 91.5*, Diaphorase inh 6.0 and G6PDH CS 14.8.
Screening CNC(=O)C1CC(=O)N/C(=N/N=C(\C)c2cccs2)S1 (centres undefined) returned Diaphorase act 1, WT yeast gro inh -1.7, L major viab -0.5, Diaphorase inh -2.5 and G6PDH CS 5.4.
Screening CN(C)CCNC(=O)COc1ccc(C23CC4CC(CC(C4)C2)C3)cc1 returned Diaphorase act 1.2, WT yeast gro inh 95.8*, L major viab 100.5*, Diaphorase inh -15.8 and G6PDH CS 2.8.
COc1ccc(-c2nc(CN(C)C(C)c3ccon3)c(C)o2)c(C)c1C (centres undefined) was read as Diaphorase act 0.9, WT yeast gro inh 4.8, L major viab 5.7, Diaphorase inh 6.5 and G6PDH CS 11.4.
O=C(c1cccs1)N1CCN(C2CCN(Cc3ccccc3)CC2)CC1 was read as Diaphorase act 0.9, WT yeast gro inh 1.1, L major viab 90.9*, Diaphorase inh 10.5 and G6PDH CS -2.5.
`CC(=O)c1cccc(CN2CCC(CO)(CCCc3ccccc3)CC2)c1` gave Diaphorase act 0.9, WT yeast gro inh -7.6, L major viab 78.8*, Diaphorase inh 8.1 and G6PDH CS 16.1.
For O=C(Nc1cccc(Cl)c1)Nc1cccc(Cl)c1 the results were Diaphorase act 0.8, WT yeast gro inh -12.3, L major viab -3.0, Diaphorase inh 22.5 and G6PDH CS 0.3.
`CCOc1ccc(C(=O)NCC(=O)OC(C)C(=O)NCc2ccco2)cc1OCC` (centres undefined) gave Diaphorase act 0.9, WT yeast gro inh -1.7, L major viab -3.8, Diaphorase inh 13.4 and G6PDH CS 8.4.
Screening CN1CCC(OC(c2ccccc2)c2ccccc2)CC1 returned Diaphorase act 1.1, WT yeast gro inh -1.2, L major viab 6.7, Diaphorase inh -7.8 and G6PDH CS 2.5.
COc1ccc(Cl)cc1NC(=O)C(C)N1CCN(C/C=C/c2ccccc2)CC1 (centres undefined) was read as Diaphorase act 0.7, WT yeast gro inh 21.5, L major viab 62.0*, Diaphorase inh 27.4 and G6PDH CS 2.0.
For CCN(CC)c1ccc(C(=O)OCC(=O)NCC2CCCO2)cc1 (centres undefined) the results were Diaphorase act 0.9, WT yeast gro inh 30.0, L major viab -21.1, Diaphorase inh 8.9 and G6PDH CS 2.2.
